CYP2C9 activ: CYP2C9 (human) activation; AID 1024; activation factor at 5 µM; P11712; recombinant CYP2C9, luciferin-H conversion, luminescence; hits give high values; factor 1 = untreated enzyme, 0 = blocked; 1.4% of 96,000 active;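 active means activation factor of 2 or more for CYP2C9 at a 5 µM dose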;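 further: 0 = sulfaphenazole-blocked wells and 1 = vehicle-only wells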
Target sequence (P11712 whole entry, looked up): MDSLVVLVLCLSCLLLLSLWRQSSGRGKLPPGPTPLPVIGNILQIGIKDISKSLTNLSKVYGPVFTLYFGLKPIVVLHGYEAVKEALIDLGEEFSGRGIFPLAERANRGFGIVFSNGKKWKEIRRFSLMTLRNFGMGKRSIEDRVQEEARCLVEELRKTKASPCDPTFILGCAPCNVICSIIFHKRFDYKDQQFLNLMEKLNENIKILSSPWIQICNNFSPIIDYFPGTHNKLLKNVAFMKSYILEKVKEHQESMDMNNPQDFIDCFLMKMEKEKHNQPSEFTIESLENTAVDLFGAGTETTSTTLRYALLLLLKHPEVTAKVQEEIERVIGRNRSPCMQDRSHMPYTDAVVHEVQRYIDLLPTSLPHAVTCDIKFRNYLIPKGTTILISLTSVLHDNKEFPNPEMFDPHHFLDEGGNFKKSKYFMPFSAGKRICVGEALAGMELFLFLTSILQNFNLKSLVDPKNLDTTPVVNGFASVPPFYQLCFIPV
CYP2C19 act: increases human CYP2C19 enzyme activity | P33261 | recombinant CYP2C19, luciferin-H EGE luminescence; hits give high values; 0 = fully inhibited enzyme, 1 = untreated enzyme | AID 1025 | activation factor at 5 µM | 96,000 tested, under 10 active;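 active means activation factor of at least 2 at 5 µM in the primary screen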;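 further: 0 = wells with 2.5 mM tranylcypromine and 1 = vehicle-only wells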
CYP2C19 inh: inhibitors of human CYP2C19. CYP2C19 Supersomes, luciferin-H EGE luminescence, 30 min. inhibition, % at 5 µM. 21% of 96,000 active. AID 778;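 active means CYP2C19 inhibition above a set limit at 5 µM in the primary screen, cut at about 50% in these data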;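 further: plate controls were negative control wells for no effect and 2.5 mM tranylcypromine positive control for full effect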
Ecoli tolC: growth inhibitors of E. coli BW25113 tolC mutant | OD615 | 2.2% of 65,000 active | AID 573 | growth inhibition, % at 10 µM (by protocol);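 active means growth inhibition at or above a cutoff equal to the mean over every tested compound plus 3 SD, cut at about 60% in these data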;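 further: growth measured after 20 h incubation at 37 °C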
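System: E. coli ΔtolC::kan strain BW25113; Buffer or medium: LB broth supplemented with 50 µg/mL kanamycin; Compound: 10 µM final, single dose; Incubation: bacterial growth with compound for 20 h at 37 °C; Signal: A615 absorbance measurement; Evaluation: growth inhibition in percent.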
E coli WT exp: growth inhibitors of E. coli BW25113 wild type. 0.15% of 98,000 active. AID 710. growth inhibition, % at 100 µM. OD600 absorbance;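 active means growth inhibition above about 50% at one test dose, limit read from the data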;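 further: growth measured after 20 h incubation at 37 °C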
CYP2C9 inh: inhibitors of human CYP2C9 | P11712 | CYP2C9 Supersomes, luciferin-H conversion, luminescence | inhibition, % at 5 µM | 20% of 96,000 active | AID 777;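 active means blocking of liver enzyme CYP2C9 beyond about 50% at 5 µM, limit read from the data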
Starred values were filed as active, the others as inactive; nt = no result given. Shown are actives, neighbours in structure and some others; about 29% of the full set was active somewhere.

SMILES	CYP2C9 activ	CYP2C19 act	CYP2C19 inh	Ecoli tolC	E coli WT exp	CYP2C9 inh
O=C1c2ccccc2C(O)(c2ncc[nH]2)N1CCc1ccccc1 (stereo not drawn)	1	0.1	91.9*	nt	-28.0	-0.8
Cc1cccc(NC(=O)COC(=O)CNC(=O)C2CCCCC2)c1	0.8	0.7	25.1	nt	5.0	23.9
COC(=O)CSc1nc(C(C)C)nc2ccccc12	0.6	0.2	80.0*	13.3	-5.0	43.4
Cc1ccc2c(Cl)cc(Cl)c(OCc3c(C)noc3C)c2n1	0.9	0.3	67.1*	9.9	-9.0	7.8
COC(=O)c1c(NC(=O)CSc2n[nH]c(N)n2)sc(C)c1C	0.7	0.9	13.3	2.8	5.0	31.5
O=C(CCCSc1nc(-c2ccco2)cc(C(F)(F)F)n1)NCc1cccs1	0.2	0.7	25.5	53.8	-9.0	79.5*
Cc1ccc(-c2csc(NC(=O)c3ccno3)n2)cc1	0.3	0.6	38.4	10.2	-2.0	70.1*
C=CCOc1ccc(NC(=O)C(=O)NCCCn2ccnc2)cc1	0.5	0.5	47.7	nt	9.0	47.1
COc1ccc(C(=O)COc2ccccc2N2C(=O)C3C4C=CC(C4)C3C2=O)cc1 (stereo not drawn)	0.9	0.9	8.4	nt	1.0	11.5
CCOc1cccc(=O)c2c(C)n(C)c(C)c12	0.5	0.5	52.5*	5.0	1.0	49.4
Cn1c(SCc2ccc(F)cc2)nnc1-c1cccs1	0.9	0.6	37.9	9.3	22.0	9.6
Cc1cc(C)c(S(=O)(=O)Nc2cccnc2)c(C)c1	0.7	0.8	22.3	-11.6	0.0	26.0
CCSc1nnc(Nc2ccccc2)s1	1	0.7	29.4	10.7	11.0	3.2
O=C(COc1ccc(F)c(Cl)c1)c1ccc[nH]1	0.9	0.3	74.3*	5.2	9.0	12.5
COc1cc(NC(=O)CS(=O)(=O)c2ccc(C)cc2)cc(OC)c1OC	0.8	0.3	73.4*	-5.7	-12.0	19.6
CC(C)NC(=O)c1cccc(Br)c1	1	1	-3.7	nt	6.0	-1.5
Cc1cc2ccccc2n1CCNC(=O)C1CCCC1	0.5	0.1	93.9*	-3.7	0.0	51.5*
Cc1c(C(=O)NCc2ccccc2)c(-c2ccccc2)nn1-c1ccccc1	0.7	0.6	43.0	nt	-7.0	33.9
CCCN(C(=S)Nc1ccccc1)C1CCS(=O)(=O)C1 (stereo not drawn)	1	1	1.6	nt	11.0	-2.4
CCCCCCNc1c(C(=O)OCC)c(=O)[nH]c2ccccc12	0.9	0.9	13.2	-5.8	-3.0	14.0
CCOC(=O)C1=C(C)NC(SC(C)=O)=NC1c1ccc(OC(C)=O)c(OC)c1 (stereo not drawn)	0.4	0.1	89.5*	-11.4	4.0	61.6*
COc1ccc(C(=O)N2CCCN(C)CC2)cc1S(=O)(=O)N1CCCc2ccccc21	0.5	0.8	18.0	-6.9	0.0	50.3*
O=S1(=O)C=C(Oc2ccc(F)cc2)c2ccccc21	0.7	0.2	81.4*	0.5	5.0	29.3
CSCCC(C(=O)Nc1ccc2c(c1)OCO2)N1C(=O)c2ccccc2C1=O (stereo not drawn)	0.5	0.7	33.8	-0.6	8.0	52.2*
CC1=NN(c2ccccc2)C(=O)C1C(=O)c1ccc(Cl)cc1 (stereo not drawn)	0.1	1	-3.7	nt	8.0	93.1*
SMILES	CYP2C9 activ	CYP2C19 act	CYP2C19 inh	Ecoli tolC	E coli WT exp	CYP2C9 inh
COC(=O)c1ccc(COc2cccc(OC)c2)o1	0.9	0.5	47.2	1.1	-1.0	11.1
O=C(NCCN1CCCC1)c1cc(-c2ccncc2)nc2ccc(S(=O)(=O)N3CCOCC3)cc12	0.7	0.6	40.0	-23.8	7.0	32.0
C=CCNC(=S)NNC(=O)COc1cccc(Cl)c1	0.9	0.4	60.0*	nt	12.0	9.5
COc1ccc(NC(=O)CN(C)S(=O)(=O)c2ccc(Cl)cc2)c([N+](=O)[O-])c1	1	1	-2.5	nt	-2.0	-3.9
CCn1c(CNc2nc3ccccc3n2C(C)C)nc2ccccc21	0.2	0.2	82.0*	nt	7.0	82.3*
O=C(c1cc2cc(Br)ccc2oc1=O)N1CCN(c2ccccn2)CC1	0.9	0.9	8.8	6.8	-16.0	8.9
COc1cccc(NC(=O)COC(=O)c2cc(S(=O)(=O)N3CCOCC3)ccc2C)c1	0.7	0.8	22.6	nt	-3.0	33.9
COc1cc(NC(=O)C2COc3ccccc3O2)c(OC)cc1Cl (stereo not drawn)	0.2	0.1	86.0*	34.2	2.0	84.0*
COc1ccc(CCN2C(=O)C(Oc3ccccc3C)C2c2ccc3c(c2)OCO3)cc1OC (stereo not drawn)	0.4	0.3	65.7*	nt	-9.0	59.7*
CCOC(=O)c1sc2nc(CC(=O)OC)nc(NCc3ccc(Cl)cc3)c2c1C	0.9	0.9	7.2	nt	-11.0	7.3
CC(C)NC(=O)N(O)C1N(Cc2ccc3c(c2)OCO3)C(=S)SC1(C)C (stereo not drawn)	0.1	0	98.3*	55.2	4.0	94.3*
Cc1cccc(NC(=S)NC(NC(=O)c2ccco2)C(Cl)(Cl)Cl)c1 (stereo not drawn)	0.2	0.7	29.4	nt	2.0	83.6*
CSC1=N/C(=C\c2ccc(C)cc2)C(=O)S1	0.9	1	2.3	nt	-3.0	10.1
O=C(NC1CCCCC1)C(c1ccncc1)N(C(=O)Cn1nnc(-c2cccs2)n1)C1CCCC1 (stereo not drawn)	nt	nt	nt	15.5	-14.0	nt
CC/C(=C\C(=O)c1cccnc1)Nc1ccc(C)c(C)c1	0.4	0.3	71.1*	27.0	3.0	57.6*
O=C(Nc1nnc(-c2ccc3c(c2)CCCC3)o1)C1COc2ccccc2O1 (stereo not drawn)	0.9	1	3.8	100.0*	0.0	9.1
Cc1ccc2oc3c(c(=O)c2c1)C(c1cccc(Br)c1)N(Cc1ccco1)C3=O (stereo not drawn)	0.8	0.9	9.4	-14.3	-4.0	20.1
CC(=O)CC(=O)Nc1ccccc1NC(C)=O	1	1	-2.2	5.4	5.0	1.4
COc1ccc(OC)c(C(=O)CSc2nnnn2C)c1	1	0.7	28.4	-16.6	3.0	3.9
CC(=O)Nc1ccc(Nc2ncnc3c2cnn3-c2ccc(C)cc2C)cc1	0.5	0.5	54.3*	nt	-9.0	51.6*
CCOC(=O)Nc1sc2c(c1C(=O)OCC)CCC2	1	0.9	14.6	4.0	4.0	-1.3
COCCn1nnnc1C(c1ccc(OC)cc1)N1CCN(c2ccccc2F)CC1 (stereo not drawn)	nt	nt	nt	-4.2	4.0	nt
Cn1cc(S(=O)(=O)CC(=O)N2CCc3ccccc32)c2ccccc21	0.6	0.3	66.9*	2.1	-4.0	42.0
N#CC(c1ccc(Cl)nn1)c1ccccc1Cl (stereo not drawn)	0.9	0.7	32.0	nt	-4.0	7.4

Compound activity deposited in PubChem BioAssay by several laboratories.
